The subject of this test is PC9 cells. Put plainly: Cell cycle by PI staining flow cytometry. Format: cell-based, human. The following applies: PC9, 24 h. In a few lines: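 Cells in RPMI 1640 with 10% FBS (37°C, 5% CO2) were seeded in 6-well plates at 20–25% confluence and exposed to graded test compound or a reference EGFR inhibitor for 24 h. They were then fixed in 70% ethanol for 24 h at 4°C, washed twice in PBS, treated with RNase A at 37°C for 30 min and stained with PI (50 μg/mL) for 10 min. DNA content was read by flow cytometry.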
(In general: A flow cytometer gives signals particle by particle.)

The structures appear in SMILES notation.

`COc1cc2ncnc(Nc3ccc(F)c(Cl)c3)c2cc1OCCCN1CCOCC1` [gefitinib]: the cell cycle arrest result is “arrested only PC9 (EGFR L858R+) cells at G0/G1 phase”.

The values above are taken from PMC9828441 (Acta Biochimica et Biophysica Sinica, 2022).
